Measured values: ChEMBL document CHEMBL3804753, “Substituted quinolines as noncovalent proteasome inhibitors” (Bioorg Med Chem, 2016)
pIC50: −log10 of the molar value.

biological target: T1, Proteasome Macropain subunit MB1 (Homo sapiens, UniProt P28074); assay: Inhibition of human 20S proteasome chymotryptic-like activity using Suc-LLVY-AMC as substrate measured for 30 mins by fluorescence assay
T1 sequence (P28074 whole entry): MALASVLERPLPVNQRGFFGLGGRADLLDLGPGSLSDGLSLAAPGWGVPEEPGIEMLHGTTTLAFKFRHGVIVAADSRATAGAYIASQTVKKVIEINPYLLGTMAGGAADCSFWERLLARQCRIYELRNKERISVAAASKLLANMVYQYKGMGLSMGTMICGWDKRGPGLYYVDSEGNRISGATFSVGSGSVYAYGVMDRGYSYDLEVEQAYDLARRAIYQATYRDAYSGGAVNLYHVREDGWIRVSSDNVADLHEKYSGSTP
Summary of the method: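 Purified human 20S proteasome (1 nM) in 50 mM Tris-HCl pH 7.5 with 0.03% SDS and 50 μM fluorogenic substrate (Suc-LLVY-AMC for CT-L, Z-ARR-AMC for T-L, Z-LLE-AMC for casp-L), 37 °C. Maximum fluorescence increase per minute gave specific activity; IC50 taken from the linear portion of the curves.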

SMILES | pIC50
C=C(C)c1cc2c(C)cc(C)cc2nc1CC | < 4.60
COc1ccc2nc(C)c(C3=CCCCC3)cc2c1 | < 4.60
Cc1nc2cc(Cl)cc(Cl)c2cc1C1=CCCCC1 | < 4.60
Cc1nc2ccc(F)cc2cc1C1=CCCCC1 | < 4.60
Cc1nc2cc(Br)cc(Br)c2cc1C1=CCCCC1 | < 4.60
Cc1nc2ccc(N3CCOCC3)cc2cc1C1=CCCCC1 | 5.04
Cc1nc2ccc(N3CCCCC3)cc2cc1C1=CCCCC1 | 5.27
Cc1cnc2ccccc2c1 | < 4.60
Cc1nc2ccc(Cl)cc2cc1C1=CCCCC1 | < 4.60
Cc1ccc2ccccc2n1 [QUINALDINE] | < 4.60

Second part, the compound after the results:

pIC50 | SMILES
< 4.60 | Cc1nc2ccc(C(C)C)cc2cc1-c1ccccc1
< 4.60 | Cc1cc(C)c2cc(-c3ccccc3)c(-c3ccccc3)nc2c1
< 4.60 | CN(C)c1ccc2ncc(C(C)(C)C)cc2c1
< 4.60 | c1ccc(-c2cnc3ccccc3c2)cc1
< 4.60 | CN(C)c1ccc2nc(-c3ccccc3)c(-c3ccccc3)cc2c1
< 4.60 | CCCCc1ccc2cc(N(C)C)ccc2n1
< 4.60 | Cc1nc2ccc(Br)cc2cc1-c1ccccc1
< 4.60 | Cc1nc2ccccc2cc1C1=CCCCC1

system: not listed separately; assay: Inhibition of human 20s proteasome in human TNFalpa stimulated NF-kappaB-luc expressing HeLa cells assessed as suppression of NF-kappaB mediated gene expression preincubated for 30 min followed by TNFalpha stimulation measured after 8 hrs by steady-Glo luciferase assay; format: cell-based
Summary of the method: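 HeLa NF-κB-luc cells were seeded in DMEM with 5% FBS and hygromycin B. After 24 h the medium was swapped for serum-free DMEM with antibiotics. Cells were pretreated 30 min at 37 °C, 5% CO2 with compound (final 50, 25, 12.5, 6.25, 3.13, 1.56 μM), vehicle 1% DMSO, or 50 μM MG-132 as positive control. TNF-α (25 ng/mL final) was then added for 8 h. Firefly luciferase was read by Steady-Glo, normalized to TNF-α stimulation. Average of 2 independent experiments.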

pIC50 | SMILES
4.92 | Cc1cc(C)c2cc(C3=CCCCC3)c(C)nc2c1

biological target: T1, Proteasome Macropain subunit MB1; assay: Inhibition of human 20S proteasome chymotryptic-like activity using Suc-LLVY-AMC as substrate assessed as fluorescence quinching control by fluorescence assay

pIC50 | SMILES
5.64 | CN(C)c1ccc2nc(-c3ccccc3)c(-c3ccccc3)cc2c1
